# Assay results taken from ChEMBL document CHEMBL4196230, “Design, Synthesis, and Blood-Brain Barrier Transport Study of Pyrilamine Derivatives as Histone Deacetylase Inhibitors” (ACS Med Chem Lett, 2018).
# pIC50: −log10 of the molar value. Active and inactive are the calls of the source. No cut-off for these calls is given here.
# Assays:
# [1] = biological target: T1, Histone deacetylase 7 (Homo sapiens) (UniProt Q8WUI4); experiment: Inhibition of recombinant human HDAC7 (518 to end residues) expressed in baculovirus infected insect cells at 30 uM using HDAC class 2a substrate measured after 30 mins by fluorescence assay relative to control
# T1 sequence (whole entry): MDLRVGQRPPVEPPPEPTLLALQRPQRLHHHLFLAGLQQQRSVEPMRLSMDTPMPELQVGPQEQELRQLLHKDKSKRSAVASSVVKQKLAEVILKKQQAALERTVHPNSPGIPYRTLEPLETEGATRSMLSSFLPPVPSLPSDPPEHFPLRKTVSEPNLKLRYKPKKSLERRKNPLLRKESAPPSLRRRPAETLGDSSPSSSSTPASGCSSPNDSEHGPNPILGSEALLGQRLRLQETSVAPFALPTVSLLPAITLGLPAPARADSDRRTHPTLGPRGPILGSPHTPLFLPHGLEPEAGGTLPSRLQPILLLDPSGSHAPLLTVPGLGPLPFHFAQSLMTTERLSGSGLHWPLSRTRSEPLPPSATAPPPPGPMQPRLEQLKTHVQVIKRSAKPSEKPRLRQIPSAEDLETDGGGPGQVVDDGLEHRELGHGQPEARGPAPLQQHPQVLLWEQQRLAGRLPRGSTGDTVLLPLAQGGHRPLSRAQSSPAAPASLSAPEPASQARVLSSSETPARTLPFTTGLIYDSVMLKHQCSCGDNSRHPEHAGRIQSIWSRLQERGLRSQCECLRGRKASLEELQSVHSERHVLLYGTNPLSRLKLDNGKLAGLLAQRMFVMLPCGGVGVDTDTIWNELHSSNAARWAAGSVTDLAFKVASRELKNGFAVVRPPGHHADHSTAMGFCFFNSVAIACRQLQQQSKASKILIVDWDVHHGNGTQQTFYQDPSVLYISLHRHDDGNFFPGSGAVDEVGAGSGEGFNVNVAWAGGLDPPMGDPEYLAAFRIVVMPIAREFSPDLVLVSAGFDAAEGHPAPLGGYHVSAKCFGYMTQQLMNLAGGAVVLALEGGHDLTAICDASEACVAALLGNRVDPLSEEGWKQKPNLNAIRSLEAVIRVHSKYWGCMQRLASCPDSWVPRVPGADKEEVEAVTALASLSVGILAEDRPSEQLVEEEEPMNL
# [2] = biological target: T2, Histone deacetylase (Homo sapiens) (UniProt Q13547+O15379+Q9UBN7+Q92769+Q9UQL6+Q8WUI4+Q9BY41+Q96DB2+P56524+Q9UKV0+Q969S8); experiment: Time-dependent inhibition of HDAC in human HeLaS3 cells assessed as increase in histone H3K9 acetylation at 10 uM by immunoblot analysis; type: cell-based
# [3] = biological target: Histone deacetylase 5 (Homo sapiens) (UniProt Q9UQL6); experiment: Inhibition of human recombinant HDAC5 expressed in baculovirus infected insect cells at 30 uM using HDAC class 2a substrate measured after 30 mins by fluorescence assay relative to control
# Sequence of Histone deacetylase 5 (Homo sapiens) (Q9UQL6 whole entry): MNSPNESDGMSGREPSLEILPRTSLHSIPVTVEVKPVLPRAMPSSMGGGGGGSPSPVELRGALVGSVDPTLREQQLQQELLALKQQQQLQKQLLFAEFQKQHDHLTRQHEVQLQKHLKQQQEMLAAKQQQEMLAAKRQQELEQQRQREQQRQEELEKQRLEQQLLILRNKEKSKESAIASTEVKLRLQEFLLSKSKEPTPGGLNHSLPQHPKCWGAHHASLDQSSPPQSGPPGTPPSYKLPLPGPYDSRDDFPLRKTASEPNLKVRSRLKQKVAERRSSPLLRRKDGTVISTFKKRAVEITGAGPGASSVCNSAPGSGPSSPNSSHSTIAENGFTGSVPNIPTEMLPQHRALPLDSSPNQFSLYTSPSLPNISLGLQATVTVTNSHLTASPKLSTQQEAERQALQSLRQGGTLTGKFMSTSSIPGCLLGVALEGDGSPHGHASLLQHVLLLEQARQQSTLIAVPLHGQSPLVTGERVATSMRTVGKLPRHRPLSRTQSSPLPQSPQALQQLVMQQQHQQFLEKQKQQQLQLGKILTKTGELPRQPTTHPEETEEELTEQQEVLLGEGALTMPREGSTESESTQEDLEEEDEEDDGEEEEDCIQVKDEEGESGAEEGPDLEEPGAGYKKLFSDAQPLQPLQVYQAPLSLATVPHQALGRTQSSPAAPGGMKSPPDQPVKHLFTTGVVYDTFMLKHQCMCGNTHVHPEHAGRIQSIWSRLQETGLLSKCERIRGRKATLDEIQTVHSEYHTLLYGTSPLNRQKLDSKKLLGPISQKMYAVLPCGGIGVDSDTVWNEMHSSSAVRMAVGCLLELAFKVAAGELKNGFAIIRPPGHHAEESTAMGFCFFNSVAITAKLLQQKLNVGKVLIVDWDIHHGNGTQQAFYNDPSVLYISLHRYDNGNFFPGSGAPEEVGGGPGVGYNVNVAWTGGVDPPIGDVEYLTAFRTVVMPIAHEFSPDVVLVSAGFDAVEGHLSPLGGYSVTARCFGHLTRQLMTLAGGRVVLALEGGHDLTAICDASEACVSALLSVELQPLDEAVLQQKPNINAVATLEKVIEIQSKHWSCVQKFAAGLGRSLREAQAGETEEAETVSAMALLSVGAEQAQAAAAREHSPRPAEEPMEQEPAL
# [4] = biological target: T3, Polyamine deacetylase HDAC10 (Homo sapiens, UniProt Q969S8); experiment: Inhibition of human HDAC10 expressed in baculovirus infected Sf9 insect cells using HDAC substrate 3 measured after 30 mins by fluorescence assay
# T3 sequence (Q969S8 whole entry): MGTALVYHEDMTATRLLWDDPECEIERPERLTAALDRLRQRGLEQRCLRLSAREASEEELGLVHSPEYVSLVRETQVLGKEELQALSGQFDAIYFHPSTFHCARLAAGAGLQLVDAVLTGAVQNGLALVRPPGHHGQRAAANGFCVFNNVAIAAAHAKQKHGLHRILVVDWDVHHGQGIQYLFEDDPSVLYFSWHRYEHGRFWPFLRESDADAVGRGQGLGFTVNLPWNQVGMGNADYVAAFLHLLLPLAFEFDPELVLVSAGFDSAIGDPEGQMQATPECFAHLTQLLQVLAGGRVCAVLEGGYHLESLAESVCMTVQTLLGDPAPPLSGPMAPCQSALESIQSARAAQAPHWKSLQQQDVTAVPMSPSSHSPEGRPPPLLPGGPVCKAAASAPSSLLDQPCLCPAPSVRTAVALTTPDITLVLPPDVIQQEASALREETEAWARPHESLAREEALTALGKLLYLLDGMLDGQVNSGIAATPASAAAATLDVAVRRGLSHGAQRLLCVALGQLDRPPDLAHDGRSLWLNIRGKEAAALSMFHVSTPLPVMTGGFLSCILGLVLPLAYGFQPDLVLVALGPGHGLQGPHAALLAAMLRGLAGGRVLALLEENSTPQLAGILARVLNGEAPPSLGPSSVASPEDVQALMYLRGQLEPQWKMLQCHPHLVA
# [5] = biological target: T2, Histone deacetylase (Homo sapiens); settings: at 10 µM
# [6] = biological target: T4, Histone deacetylase 11 (Homo sapiens) (UniProt Q96DB2); experiment: Inhibition of recombinant human full length HDAC11 expressed in baculovirus infected insect cells at 30 uM using HDAC class 2a substrate measured after 30 mins by fluorescence assay relative to control
# T4 sequence (whole entry): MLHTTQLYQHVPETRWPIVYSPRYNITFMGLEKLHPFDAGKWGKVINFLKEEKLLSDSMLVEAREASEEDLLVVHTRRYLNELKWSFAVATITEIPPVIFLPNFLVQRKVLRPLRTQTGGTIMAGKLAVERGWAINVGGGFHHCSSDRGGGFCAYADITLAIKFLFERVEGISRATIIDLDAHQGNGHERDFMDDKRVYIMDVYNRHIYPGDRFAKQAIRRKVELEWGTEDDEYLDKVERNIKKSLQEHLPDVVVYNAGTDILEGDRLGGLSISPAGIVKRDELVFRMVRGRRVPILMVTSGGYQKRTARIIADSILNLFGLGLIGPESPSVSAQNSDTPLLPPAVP
# [7] = Substrate activity at PYSOCA in human CMEC/D3 cells assessed as transporter-mediated drug uptake measured for 2 mins at 37degC in presence of MPP+; type: ADME, cell-based
# [8] = biological target: Histone deacetylase 3/Nuclear receptor corepressor 2 (HDAC3/NCoR2) (Homo sapiens, UniProt O15379); experiment: Inhibition of human full length C-terminal His-tagged HDAC3/N-terminal GST-tagged human NCOR2 (395 to 489 residues) co-expressed in baculovirus infected Sf9 insect cells using HDAC substrate 3 measured after 30 mins by fluorescence assay
# Sequence of Histone deacetylase 3/Nuclear receptor corepressor 2 (HDAC3/NCoR2) (O15379 whole entry, the tested form may be a part): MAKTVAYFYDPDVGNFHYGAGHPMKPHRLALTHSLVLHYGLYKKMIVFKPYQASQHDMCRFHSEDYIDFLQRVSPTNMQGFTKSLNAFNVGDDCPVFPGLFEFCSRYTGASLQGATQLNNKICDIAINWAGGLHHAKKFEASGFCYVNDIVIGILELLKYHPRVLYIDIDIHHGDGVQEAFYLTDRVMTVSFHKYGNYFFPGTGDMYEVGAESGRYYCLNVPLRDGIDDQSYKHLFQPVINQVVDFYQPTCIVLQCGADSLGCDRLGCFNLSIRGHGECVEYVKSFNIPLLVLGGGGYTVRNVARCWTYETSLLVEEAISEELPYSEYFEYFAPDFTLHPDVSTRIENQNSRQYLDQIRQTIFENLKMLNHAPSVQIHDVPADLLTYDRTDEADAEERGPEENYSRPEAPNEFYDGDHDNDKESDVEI
# Sequence of Histone deacetylase 3/Nuclear receptor corepressor 2 (HDAC3/NCoR2) (Q9Y618 whole entry, further chain, the tested form may be a part): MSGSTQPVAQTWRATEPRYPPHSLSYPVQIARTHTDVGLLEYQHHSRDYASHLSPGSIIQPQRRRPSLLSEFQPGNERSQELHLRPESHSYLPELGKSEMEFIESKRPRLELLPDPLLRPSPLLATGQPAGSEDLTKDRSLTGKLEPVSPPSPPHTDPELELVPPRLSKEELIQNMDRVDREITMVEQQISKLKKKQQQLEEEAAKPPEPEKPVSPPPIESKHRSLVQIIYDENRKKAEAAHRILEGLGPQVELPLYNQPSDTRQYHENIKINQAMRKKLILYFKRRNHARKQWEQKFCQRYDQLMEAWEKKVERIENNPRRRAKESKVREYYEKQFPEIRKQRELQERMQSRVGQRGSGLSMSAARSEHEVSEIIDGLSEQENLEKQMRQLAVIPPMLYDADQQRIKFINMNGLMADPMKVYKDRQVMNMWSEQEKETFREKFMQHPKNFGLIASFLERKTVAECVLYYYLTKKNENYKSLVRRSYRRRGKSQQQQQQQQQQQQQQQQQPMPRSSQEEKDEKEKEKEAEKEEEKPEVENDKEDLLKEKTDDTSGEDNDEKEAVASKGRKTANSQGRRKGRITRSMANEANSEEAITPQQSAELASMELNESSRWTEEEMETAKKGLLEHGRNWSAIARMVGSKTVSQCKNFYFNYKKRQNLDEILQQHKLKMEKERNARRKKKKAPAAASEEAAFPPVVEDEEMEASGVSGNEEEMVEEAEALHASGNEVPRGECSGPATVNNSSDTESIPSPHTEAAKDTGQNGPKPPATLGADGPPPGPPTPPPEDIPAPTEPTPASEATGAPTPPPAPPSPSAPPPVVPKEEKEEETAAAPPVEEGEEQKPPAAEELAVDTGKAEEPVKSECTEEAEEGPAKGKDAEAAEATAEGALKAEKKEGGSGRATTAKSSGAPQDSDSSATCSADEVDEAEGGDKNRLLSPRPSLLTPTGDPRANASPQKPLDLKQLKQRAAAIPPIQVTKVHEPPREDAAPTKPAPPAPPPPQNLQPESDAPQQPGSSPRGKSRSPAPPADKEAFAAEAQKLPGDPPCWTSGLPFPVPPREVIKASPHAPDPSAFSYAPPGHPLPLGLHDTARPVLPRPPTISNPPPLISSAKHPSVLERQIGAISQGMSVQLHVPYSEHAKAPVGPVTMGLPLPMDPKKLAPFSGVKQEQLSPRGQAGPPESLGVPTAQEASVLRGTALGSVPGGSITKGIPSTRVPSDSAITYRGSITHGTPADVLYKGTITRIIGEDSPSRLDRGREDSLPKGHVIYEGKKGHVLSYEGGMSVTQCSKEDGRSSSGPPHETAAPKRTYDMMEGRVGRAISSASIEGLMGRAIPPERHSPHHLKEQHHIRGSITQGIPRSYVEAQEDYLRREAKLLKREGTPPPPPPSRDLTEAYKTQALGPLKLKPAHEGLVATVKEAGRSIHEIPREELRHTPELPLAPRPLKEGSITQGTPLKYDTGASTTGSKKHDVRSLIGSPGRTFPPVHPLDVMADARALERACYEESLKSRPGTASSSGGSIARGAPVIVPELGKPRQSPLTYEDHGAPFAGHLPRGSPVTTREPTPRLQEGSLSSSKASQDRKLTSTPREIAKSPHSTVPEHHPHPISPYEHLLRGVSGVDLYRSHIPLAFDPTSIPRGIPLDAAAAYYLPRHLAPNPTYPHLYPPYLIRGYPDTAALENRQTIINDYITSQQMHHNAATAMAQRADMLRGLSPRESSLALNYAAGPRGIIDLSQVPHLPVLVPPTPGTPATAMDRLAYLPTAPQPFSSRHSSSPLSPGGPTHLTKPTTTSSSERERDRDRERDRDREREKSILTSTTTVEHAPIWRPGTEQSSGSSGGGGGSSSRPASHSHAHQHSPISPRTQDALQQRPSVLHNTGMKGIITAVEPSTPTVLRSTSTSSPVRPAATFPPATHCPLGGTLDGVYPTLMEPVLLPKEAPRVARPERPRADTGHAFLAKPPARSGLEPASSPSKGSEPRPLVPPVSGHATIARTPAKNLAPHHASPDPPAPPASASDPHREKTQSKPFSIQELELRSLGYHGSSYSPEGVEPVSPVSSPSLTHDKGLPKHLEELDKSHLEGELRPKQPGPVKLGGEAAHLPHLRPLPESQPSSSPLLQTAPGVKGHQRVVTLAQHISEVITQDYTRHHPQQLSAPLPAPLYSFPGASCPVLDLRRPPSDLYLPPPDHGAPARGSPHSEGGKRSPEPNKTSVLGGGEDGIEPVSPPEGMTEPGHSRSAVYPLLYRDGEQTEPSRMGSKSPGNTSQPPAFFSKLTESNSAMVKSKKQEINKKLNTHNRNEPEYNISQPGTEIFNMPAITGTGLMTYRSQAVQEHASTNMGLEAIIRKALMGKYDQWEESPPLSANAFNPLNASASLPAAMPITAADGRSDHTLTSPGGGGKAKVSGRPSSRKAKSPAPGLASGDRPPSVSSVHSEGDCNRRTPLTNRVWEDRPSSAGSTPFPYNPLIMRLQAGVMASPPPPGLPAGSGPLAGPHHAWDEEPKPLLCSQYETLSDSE
# [9] = Substrate activity at PYSOCA in human CMEC/D3 cells assessed as Vmax for transporter-mediated drug uptake assessed per mg protein measured for 2 mins at 37degC; type: ADME, cell-based
# Procedure, shortened: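 Uptake by hCMEC/D3 cells measured over a range of concentrations at 37 °C for 2 min. Km and Vmax were obtained by fitting to Eq. 1. Mean ± S.E., n = 4.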
# [10] = biological target: Histone deacetylase 9 (Homo sapiens) (UniProt Q9UKV0); experiment: Inhibition of recombinant human C-terminal His-tagged HDAC9 (604 to 1066 residues) expressed in baculovirus infected insect cells at 30 uM using HDAC class 2a substrate measured after 30 mins by fluorescence assay relative to control
# Sequence of Histone deacetylase 9 (Homo sapiens) (Q9UKV0 whole entry, the tested form may be a part): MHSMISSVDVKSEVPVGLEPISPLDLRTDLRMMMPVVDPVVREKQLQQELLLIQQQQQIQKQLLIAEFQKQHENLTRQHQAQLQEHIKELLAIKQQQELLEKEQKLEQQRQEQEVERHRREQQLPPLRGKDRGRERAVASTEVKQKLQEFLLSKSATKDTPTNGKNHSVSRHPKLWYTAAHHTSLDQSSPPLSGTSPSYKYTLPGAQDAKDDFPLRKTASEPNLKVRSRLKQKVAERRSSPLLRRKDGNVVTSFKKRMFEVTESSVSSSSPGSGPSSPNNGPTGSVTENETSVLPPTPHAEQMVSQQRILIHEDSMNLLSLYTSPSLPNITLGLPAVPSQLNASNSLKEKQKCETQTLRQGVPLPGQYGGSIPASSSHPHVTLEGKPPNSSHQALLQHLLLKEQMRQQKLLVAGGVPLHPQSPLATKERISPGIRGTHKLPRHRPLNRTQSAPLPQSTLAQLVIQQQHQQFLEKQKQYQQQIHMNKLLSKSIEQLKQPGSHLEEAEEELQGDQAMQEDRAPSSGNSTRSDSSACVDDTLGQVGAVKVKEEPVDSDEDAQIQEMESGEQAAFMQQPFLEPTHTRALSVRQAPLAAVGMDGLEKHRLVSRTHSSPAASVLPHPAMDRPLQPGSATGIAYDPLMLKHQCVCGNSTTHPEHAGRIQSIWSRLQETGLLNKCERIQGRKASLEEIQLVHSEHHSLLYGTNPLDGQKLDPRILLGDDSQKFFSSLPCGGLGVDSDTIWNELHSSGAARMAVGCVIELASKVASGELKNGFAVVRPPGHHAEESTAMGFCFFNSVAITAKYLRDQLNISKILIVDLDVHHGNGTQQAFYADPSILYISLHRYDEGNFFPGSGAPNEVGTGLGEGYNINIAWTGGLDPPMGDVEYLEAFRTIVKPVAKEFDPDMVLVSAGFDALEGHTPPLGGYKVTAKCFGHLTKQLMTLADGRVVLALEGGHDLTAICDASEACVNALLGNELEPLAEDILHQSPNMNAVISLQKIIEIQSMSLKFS
smiles,measurement,setting,value
COc1ccc(CN(CCN(C)C)c2ccc(C(=O)Nc3ccccc3N)cn2)cc1,inhibition,[1],< 10%
same,TDI,[2],Active
same,inhibition,[3],< 10%
same,pIC50,[4],4.81
same,inhibition,[5],Active
same,inhibition,[6],< 10%
same,Activity,[7],Active
same,pIC50,[8],4.92
same,Vmax,[9],5.17 nmol/min
same,inhibition,[10],< 10%
